Hits are enriched below; roughly 12% of the tested compounds scored in any of these assays.
Diaph inh CS: inhibits diaphorase or chemically oxidizes, flagging diaphorase assay artifacts | diaphorase resazurin-to-resorufin fluorescence, NADH, 16 min; bacterial (C. kluyveri) enzyme, not human | inhibition, % at 20 µM | actives 0.69% (n = 190,000);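 active = primary screen inhibition at 20 µM above a set limit, cut at about 50% in these data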
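Test system: diaphorase enzyme from Clostridium kluyveri; amount: diaphorase at 0.14 U/mL in enzyme working solution; detection: fluorescence of resorufin formed from resazurin, Ex 544/Em 590 nm; times: reaction incubation of 16 min at room temperature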
Diaphorase act: diaphorase activation or chemical reduction counter-screen; Diaphorase/resazurin coupled assay, resorufin fluorescence, 16 min; stronger effect = higher value; 1 = vehicle wells, 0 = NADH-free wells; AID 1229; actives 0.005% (n = 190,000); activation factor at 20 µM;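 active = diaphorase activity raised at least twofold by the compound at 20 µM; inactive = activation factor below 2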
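Test system: Clostridium kluyveri diaphorase, purified enzyme; input: enzyme 0.07 U/mL final; buffer or medium: 50 mM HEPES pH 7.4 with 4.542 mM MgCl2, 0.005% Tween 20; also added: 0.114 mM NADH and 0.1 mM resazurin, final amounts; schedule: 16 min enzyme reaction, ambient temperature; technique: fluorescence of resorufin, 544 nm excitation, 590 nm emission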
Cl transport mod: modulators of human KCC2 chloride dependent transport; Q9H2X9; KCC2 cells, thallium flux FluoZin-2 fluorescence; B-score of Tl+ flux slope (higher = more flux/activation; lower = inhibition) at 10 µM; actives 2.2% (n = 190,000); AID 1456;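 active = thallium flux slope and its plate-corrected score both differing from the plate sample mean at a set confidence after two filtering rounds, in either direction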;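 note: slope of fluorescence scaled to starting intensity during 10 to 20 s after thallium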
Target sequence (Q9H2X9 whole entry, looked up): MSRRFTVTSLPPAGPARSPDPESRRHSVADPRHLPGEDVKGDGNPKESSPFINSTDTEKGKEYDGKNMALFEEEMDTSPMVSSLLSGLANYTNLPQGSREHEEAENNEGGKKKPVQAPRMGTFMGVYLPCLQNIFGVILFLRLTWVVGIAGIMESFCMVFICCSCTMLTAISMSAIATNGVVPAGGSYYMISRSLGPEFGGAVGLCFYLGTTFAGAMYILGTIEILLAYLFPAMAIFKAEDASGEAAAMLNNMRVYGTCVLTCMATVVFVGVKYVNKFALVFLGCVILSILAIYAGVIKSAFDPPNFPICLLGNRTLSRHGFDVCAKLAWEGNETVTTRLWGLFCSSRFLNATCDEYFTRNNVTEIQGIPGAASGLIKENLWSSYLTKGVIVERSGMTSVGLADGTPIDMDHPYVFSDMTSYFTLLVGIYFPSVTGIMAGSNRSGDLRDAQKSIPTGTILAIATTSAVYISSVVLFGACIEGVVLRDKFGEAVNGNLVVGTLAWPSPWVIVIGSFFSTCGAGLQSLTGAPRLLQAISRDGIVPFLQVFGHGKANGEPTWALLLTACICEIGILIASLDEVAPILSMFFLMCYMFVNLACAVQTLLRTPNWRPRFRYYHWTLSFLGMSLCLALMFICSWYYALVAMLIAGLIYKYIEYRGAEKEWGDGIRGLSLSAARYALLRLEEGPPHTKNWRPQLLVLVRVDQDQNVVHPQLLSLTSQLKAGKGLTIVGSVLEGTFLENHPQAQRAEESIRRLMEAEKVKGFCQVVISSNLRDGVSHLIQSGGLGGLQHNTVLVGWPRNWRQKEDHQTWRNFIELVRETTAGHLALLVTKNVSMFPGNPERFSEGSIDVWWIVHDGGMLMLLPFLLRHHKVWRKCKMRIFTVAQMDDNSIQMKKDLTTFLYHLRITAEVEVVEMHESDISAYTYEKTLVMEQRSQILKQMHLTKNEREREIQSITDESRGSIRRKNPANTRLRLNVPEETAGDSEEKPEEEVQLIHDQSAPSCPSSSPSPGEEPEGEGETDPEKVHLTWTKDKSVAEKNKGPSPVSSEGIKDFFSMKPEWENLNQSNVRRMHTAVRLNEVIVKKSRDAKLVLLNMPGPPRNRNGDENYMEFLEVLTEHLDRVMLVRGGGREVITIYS
ROMK primary: human ROMK K+ channel modulation, primary screen; B-score at 10 µM; P48048; actives 2% (n = 130,000); Tet-inducible ROMK, thallium flux fluorescence; actives lie on both sides; AID 1918;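 active = signal ratio slope over the read window, or its plate-corrected B-score, at least 3 SD from the plate mean, either direction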;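 note: B-score of the F/F0 ratio slope over 7 to 12 s after thallium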
L major viab: Leishmania major promastigote growth inhibition | Leishmania major promastigotes, resazurin fluorescence viability | inhibition, % at 10 µM | actives 9% (n = 200,000) | AID 1063; in the data active = inhibition above about 50%;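 note: promastigotes grown with compound for 44 hours at 28 °C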
WT yeast gro inh: growth inhibition of WT yeast, mitochondrial fusion screen; mitochondrial fusion phenotypic screen, WT strain; inhibition, % at 10 µM; actives 2.1% (n = 190,000); AID 1362; in the data active = inhibition above about 58%; tested in S. cerevisiae
Hits are given with their value; - = inactive; . = not tested or not shown.

SMILES | Diaph inh CS | Diaphorase act | Cl transport mod | ROMK primary | L major viab | WT yeast gro inh
CNc1ccc(Br)cc(C(=O)/C=C/c2cccc(OC)c2)c1=O | 50 | - | - | - | 57 | -
CCCOc1ccc(C(CC(=O)O)NC(=O)c2sc3ccccc3c2Cl)cc1 (stereo not drawn) | - | - | - | - | - | -
N/C(=N\OC(=O)COc1ccc(Cl)cc1Cl)c1ccncc1 | - | - | - | - | - | -
Cn1nccc1C(=O)Oc1cccc(/C=N/NC(=O)c2ccccc2O)c1 | - | - | - | - | - | -
Cc1cccc[n+]1CC(=O)/C=C1\N(C)c2ccccc2C1(C)C | - | - | - | . | 84.4 | -
Cc1cc(C(=O)N2CCC(C(=O)O)CC2)c(C)o1 | . | . | - | . | . | .
COc1cccc(CN2CCC(C(=O)N3CCN(c4ccccc4F)CC3)CC2)c1 | - | - | - | - | 89.1 | -
Cc1ccc(CO/N=C\Cc2snc(Sc3ncc(C(F)(F)F)cc3Cl)c2C#N)cc1 | - | - | - | - | - | -
Cc1ccc(-c2nc(N)sc2CC(=O)OCC(=O)NCCC(C)C)cc1 | - | - | - | . | 59.5 | -
CC(C)OC(=O)n1c(=S)oc2ccccc21 | - | - | - | - | - | -
Cc1ccc(Cn2ccc(=O)c(OCc3c(Cl)cccc3Cl)c2C)cc1 | - | - | - | - | 97 | 77
Cc1ccc(C)c(OCCCCn2cnc3ccccc3c2=O)c1 | - | - | - | . | - | -
O=C(Cc1ccccc1Cl)NCCCn1ccnc1 | - | - | - | . | 61.8 | -
O=C(/C=C/c1ccc([N+](=O)[O-])cc1)c1cccnc1 | - | - | - | . | 95 | -
CC(OC(=O)C1=Cc2ccccc2OC1)C(=O)NCc1ccco1 (stereo not drawn) | - | - | - | - | - | -
O=C(Nc1nc(=S)ss1)c1ccc(Cl)cc1Cl | - | - | 5 | . | - | -
O=C(NC(=S)Nc1cccnc1)c1cccs1 | - | - | - | - | - | -
Cc1ccc(OCC(=O)N/N=C2/SCC(=O)N2Cc2ccccc2)cc1 | - | - | - | - | 67 | -
C/C(=N\NS(=O)(=O)c1ccccc1)c1ccc2c(c1)OCO2 | - | - | - | - | - | -
CCOC(=O)C1CCN(C(c2cc3ccc(C)c(C)c3[nH]c2=O)c2nnnn2C2CCCCC2)CC1 (stereo not drawn) | - | - | - | -2.5 | 86 | -
CN(C)Cc1c(O)ccc2occ(C(=O)c3ccccc3)c12 | - | - | - | . | - | -
N#Cc1c(-c2cccnc2)c2c([nH]c1=S)CCCC2 | - | - | . | . | - | 91
O=C1c2[nH]nc(-c3ccccc3O)c2C(c2ccccc2)N1Cc1ccco1 (stereo not drawn) | - | - | - | - | 78.0 | -
O=C(NCCCn1ccnc1)c1cc(-c2ccc(Cl)cc2)nc2ccccc12 | - | - | - | . | 98.5 | -
O=C(COC(=O)c1ccccc1C(=O)c1ccc(Cl)cc1)NCC1CCCO1 (stereo not drawn) | - | - | - | - | - | -
SMILES | Diaph inh CS | Diaphorase act | Cl transport mod | ROMK primary | L major viab | WT yeast gro inh
C=CCSC1=C(C#N)C(c2ccccc2Cl)C(C(=O)c2cccs2)C(O)(C(F)(F)F)N1 (stereo not drawn) | - | - | - | - | 88 | -
CCn1c(=O)c(C(=O)Nc2nc3ccccc3[nH]2)c(O)c2ccccc21 | - | - | . | - | - | 83.9
CN1CCN(C(=S)c2ccc(Br)cc2)CC1 | - | - | - | . | 85 | -
O=C1CSC(c2cn(-c3ccccc3)nc2-c2cccs2)N1CC1CCCO1 (stereo not drawn) | - | - | - | . | - | -
O=C(COc1cccnc1[N+](=O)[O-])NCCc1ccc(F)cc1 | - | - | - | - | - | -
Cc1cccc(N2CCN(C(c3ccncc3)c3nnnn3C(C)(C)C)CC2)c1C (stereo not drawn) | - | - | - | - | 86.7 | -
Cc1ccc(C(=O)CC(=O)c2ccc(C(C)(C)C)cc2)cc1 | - | - | - | - | - | -
FC(F)(F)c1cccc(N2CCN(C(=S)NC3CCCCC3)CC2)c1 | - | - | - | - | 97.1 | -
COc1ccc(C(Nc2cc(C)ccn2)c2ccc3ccc(C)nc3c2O)cc1 (stereo not drawn) | . | . | - | - | . | .
C/C(=N\NC(=S)NC(C)C)c1ccc(-n2ccnc2)cc1 | - | - | . | - | - | -
CCc1ccc(-n2c(Cc3ccccc3)n[nH]c2=S)cc1 | - | - | - | - | - | -
Cn1ncc(Br)c1C(=O)Nc1cccc(C(F)(F)F)c1 | . | . | - | . | . | .
CCC(C)C(NC(=O)C1CCC(C)CC1)C(=O)Nc1cc(OC)ccc1OC (stereo not drawn) | - | - | - | - | - | -
O=C1C2Sc3[nH]c(=O)sc3C(c3cc([N+](=O)[O-])ccc3O)C2C(=O)N1c1ccccc1 (stereo not drawn) | . | . | - | - | . | .
CCC(c1nnnn1CS(=O)(=O)c1ccc(C)cc1)N1CCN(c2nc3ccccc3s2)CC1 (stereo not drawn) | - | - | - | . | 98 | -
O=C1COc2ccc(C(=O)COC(=O)CNC(=O)c3ccco3)cc2N1 | - | - | - | - | - | -
O=C(Nc1ncc(Cc2ccccc2Cl)s1)c1ccc(-c2cccc([N+](=O)[O-])c2)o1 | - | - | - | - | 92 | -
COc1ccc(CCNC(=O)c2cn3ccc(C)cc3n2)cc1OC | - | - | - | - | - | -
COc1ccc(CNCc2cn(-c3cccc(F)c3)nc2-c2ccc(C)o2)cc1 | - | - | . | - | 96 | 71
Cc1nnc(-c2ccccc2)c(=O)n1/N=C/c1c(O)ccc2ccccc12 | - | - | - | . | 98 | -
CN1CCC(Oc2ccccc2Sc2ccc(C(F)(F)F)cc2)CC1 | - | - | - | . | 99 | -
CCOc1ccc(NS(=O)(=O)c2cc(NC(=O)CCS(=O)(=O)c3ccc(C)cc3)ccc2OC)cc1 | - | - | - | - | 60 | -
CCN(CC)S(=O)(=O)c1ccc(OC)c(NC(=O)CSc2ccccc2)c1 | - | - | - | . | 99 | -
CC(CCn1cccn1)NC(=O)CCc1nnc(C2CCCCC2)o1 (stereo not drawn) | - | - | - | - | - | -
COc1cc(CNC2CCCC2)cc(Cl)c1OCc1ccc(F)cc1 | - | - | . | . | 100.5 | -
SMILES | Diaph inh CS | Diaphorase act | Cl transport mod | ROMK primary | L major viab | WT yeast gro inh
Nn1cnnc1N/N=C\c1ccc(-c2ccccc2[N+](=O)[O-])o1 | 88 | - | - | - | - | -
COc1ccccc1OCc1nc(C#N)c(NCc2ccco2)o1 | - | - | - | - | - | -
Cc1cc([N+](=O)[O-])c(C)cc1-c1ccc(/C=N/NC(=O)c2cccnc2)o1 | - | - | - | - | 100 | -
O=C1NC(=S)S/C1=C\c1ccc(SCc2ccco2)o1 | 81 | - | 119 | -2.8 | - | 69
CC(=O)c1cccc(NC(=O)C(OC(=O)c2cccc(S(=O)(=O)N(C)c3ccccc3)c2)c2ccccc2)c1 (stereo not drawn) | - | - | - | . | 96 | -
Cc1c(NS(=O)(=O)c2ccc(C(=O)NCc3ccccc3)cc2)c(=O)n(-c2ccccc2)n1C | - | - | - | - | - | -
O=C(O)C1C2C=CC(C2)C1C(=O)Nc1ccc(C(=O)N2CCCCC2)c(Cl)c1 (stereo not drawn) | - | - | - | . | - | -
C#CCSc1nnc(-c2cc3c(C(F)(F)F)nn(C)c3s2)n1C | - | - | . | . | - | -
Cc1ccc(C(=O)Nc2cccc(C(=O)NCc3ccccc3)c2)o1 | - | - | - | - | 92 | -
